Measurements as given in ChEMBL document CHEMBL1150157, “Five new steroidal saponins from Solanum chrysotrichum leaves and their antimycotic activity” (2002).
Converted amounts (≈) assume the structure as drawn.

Tests used:
Type in all cases: functional
[1] = tested on: Trichophyton mentagrophytes; assay: Antimicrobial activity against Trichophyton mentagrophytes ATCC 28185 after 72 hrs by agar dilution method; conditions: ATCC 28185, 72 h
Method in brief: (§1)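 Dermatophytes maintained on potato dextrose agar at 27 °C. Assayed by agar dilution on Sabouraud glucose agar. Pure compounds in DMSO were serially diluted 2-fold (400–3.125 µg/mL) into the medium, with final DMSO ≤2%. Spots of 10^6 spores/mL (hemocytometer count) were applied with a 0.010 mL loop. Plates ran at 29 °C for 72 h, in triplicate. MIC was the lowest concentration with no visible growth.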

[2] = tested on: Trichophyton rubrum; assay: Antimicrobial activity against Trichophyton rubrum ATCC 28188 after 72 hrs by agar dilution method; conditions: ATCC 28188, 72 h; method in brief: as §1
[3] = tested on: Candida albicans; assay: Antimicrobial activity against Candida albicans ATCC 10231 after 24 hrs by agar dilution method
Method in brief: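 C. albicans kept on Sabouraud glucose agar, which also served as the assay medium. Pure compounds in DMSO were diluted 2-fold serially (400–3.125 µg/mL) into the agar, final DMSO ≤2%. An inoculum of 10^5 cells/mL (hemocytometer) was spotted with a 0.010 mL calibrated loop. Plates were held at 29 °C for 24 h, in triplicate. MIC was the lowest concentration inhibiting visible growth.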

[4] = tested on: Aspergillus niger; assay: Antimicrobial activity against Aspergillus niger ATCC 10335 after 48 hrs by agar dilution method; conditions: ATCC 10335, 48 h
Method in brief: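 A. niger maintained on potato dextrose agar at 27 °C. Tested by agar dilution on Sabouraud glucose agar with 2-fold serial DMSO dilutions of pure compounds (400–3.125 µg/mL) added to the medium, final DMSO ≤2%. Inoculum was 10^6 spores/mL, hemocytometer-counted, applied by 0.010 mL loop. Incubation at 29 °C for 48 h, in triplicate. MIC was the lowest concentration preventing visible growth.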

Row | Compound | MIC [1] | MIC [2] | MIC ([3]; ATCC 10231, 24 h) | MIC [4] | MIC [3]
1 | C[C@@H]1CC[C@@]2(OC1)O[C@H]1C[C@H]3[C@@H]4C[C@H](O[C@@H]5OC[C@@H](O)[C@H](O)[C@H]5O)[C@H]5C[C@@H](O)CC[C@]5(C)[C@H]4CC[C@]3(C)[C@H]1[C@@H]2C | 100 µg/mL (≈ 177 µM) | 100 µg/mL (≈ 177 µM) | 200 µg/mL (≈ 354 µM) | > 400 µg/mL | –
2 | NYSTATIN | – | – | – | – | 8 µg/mL
3 | C[C@@H]1CC[C@@]2(OC1)O[C@H]1C[C@H]3[C@@H]4C[C@H](O[C@@H]5O[C@H](C)[C@@H](O)[C@H](O[C@@H]6O[C@@H](C)[C@H](O)[C@@H](O)[C@H]6O)[C@H]5O)[C@H]5C[C@@H](O)CC[C@]5(C)[C@H]4CC[C@]3(C)[C@H]1[C@@H]2C | 200 µg/mL (≈ 276 µM) | 50 µg/mL (≈ 69 µM) | 200 µg/mL (≈ 276 µM) | 400 µg/mL (≈ 552 µM) | –
4 | C[C@H]1CO[C@@]2(O[C@H]3C[C@H]4[C@@H]5C[C@H](O[C@@H]6O[C@H](C)[C@@H](O)[C@H](O[C@@H]7O[C@@H](C)[C@H](O)[C@@H](O)[C@H]7O)[C@H]6O)[C@H]6C[C@@H](O)CC[C@]6(C)[C@H]5CC[C@]4(C)[C@H]3[C@@H]2C)[C@@H](O)C1 | 200 µg/mL (≈ 270 µM) | 200 µg/mL (≈ 270 µM) | 200 µg/mL (≈ 270 µM) | 200 µg/mL (≈ 270 µM) | –
5 | C[C@@H]1CC[C@@]2(OC1)O[C@H]1C[C@H]3[C@@H]4C[C@H](O[C@@H]5O[C@H](C)[C@@H](O)[C@H](O[C@@H]6OC[C@@H](O)[C@H](O)[C@H]6O)[C@H]5O)[C@H]5C[C@@H](O)CC[C@]5(C)[C@H]4CC[C@]3(C)[C@H]1[C@@H]2C | 12.5 µg/mL (≈ 17.6 µM) | 12.5 µg/mL (≈ 17.6 µM) | 200 µg/mL (≈ 281 µM) | 100 µg/mL (≈ 141 µM) | –
6 | C[C@@H]1CC[C@@]2(OC1)O[C@H]1C[C@H]3[C@@H]4C[C@H](O[C@@H]5O[C@H](C)[C@@H](O)[C@H](O)[C@H]5O)[C@H]5C[C@@H](O)CC[C@]5(C)[C@H]4CC[C@]3(C)[C@H]1[C@@H]2C | 25 µg/mL (≈ 43.2 µM) | 50 µg/mL (≈ 86.4 µM) | 200 µg/mL (≈ 346 µM) | > 400 µg/mL | –
7 | Clc1ccc(COC(Cn2ccnc2)c2ccc(Cl)cc2Cl)c(Cl)c1 (centres undefined) [MICONAZOLE] | 4 µg/mL (≈ 9.61 µM) | 4 µg/mL (≈ 9.61 µM) | – | 8 µg/mL (≈ 19.2 µM) | –
